Consider one compound from ChEMBL document CHEMBL4024779, “Novel Terminal Bipheny-Based Diapophytoene Desaturases (CrtN) Inhibitors as Anti-MRSA/VISR/LRSA Agents with Reduced hERG Activity” (J Med Chem, 2018).

One data set concerns the target Cytochrome P450 2C8 (Homo sapiens, UniProt P10632). Kind of data set: Inhibition of CYP2C8 in human liver microsomes using paclitaxel as substrate upto 10 uM after 20 mins in presence of NADPH by LC-MS/MS analysis. It counts as ADME.
The nature of data set [1]: AUC (0 to infinity) in Sprague-Dawley rat at 10 mg/kg, ip administered as single dose by LC-MS/MS analysis. The conditions noted are these: in vivo. The class given is ADME, organism-based. Further details: dose 10 mg/kg, time infinity, route intraperitoneal.
A short description of data set [2]: Clearance in Sprague-Dawley rat at 5 mg/kg, iv administered as single dose by LC-MS/MS analysis. It counts as ADME, organism-based. The following applies: in vivo.
Data set [3] can be described thus: Half life in Sprague-Dawley rat at 5 mg/kg, iv administered as single dose by LC-MS/MS analysis. It counts as ADME, organism-based. The following applies: in vivo.
The nature of data set [4]: Oral bioavailability in mouse at 10 mg/kg administered as single dose by LC-MS/MS analysis. The class given is ADME, organism-based. The following applies: in vivo.
The subject of data set [5] is Staphylococcus aureus. In words: In vivo anti-virulence activity against methicillin-resistant Staphylococcus aureus Mu50 infected in BALB/c mouse model assessed as reduction in bacterial load in kidneys at 0.05 mg bid for 3.5 days administered intraperitoneally 6 hrs post infection by serial dilution method. The class given is functional. Further details: scale not given: the % may be the effect or the level left.

Data set [6] can be described thus: Inhibition of CrtN in methicillin-resistant Staphylococcus aureus LRSA56 assessed as reduction in staphyloxanthin levels after 48 hrs by spectrophotometric method-based pigment inhibition assay.
Data set [7] in a line: Inhibition of CrtN in methicillin-resistant Staphylococcus aureus LRSA205 assessed as reduction in staphyloxanthin levels after 48 hrs by spectrophotometric method-based pigment inhibition assay.
The subject of data set [8] is Staphylococcus aureus. Kind of data set: In vivo anti-virulence activity against methicillin-resistant Staphylococcus aureus LRSA56 infected in BALB/c mouse model assessed as reduction in bacterial load in heart at 0.1 mg bid for 3.5 days administered intraperitoneally 6 hrs post infection by serial dilution method relative to control. It counts as functional. The arrangement: scale not given: the % may be the effect or the level left. Put shortly:
(§1)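 Mice were infected by retro-orbital injection with LRSA56 (5.0 × 10^7 CFU) or LRSA202 (7.0 × 10^7 CFU). Compound was given intraperitoneally 6 h after infection. […] Log10 CFU was counted in kidneys and hearts, with groups compared by two-tailed Mann-Whitney test.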

Data set [9] relates to Staphylococcus aureus. Kind of data set: In vivo anti-virulence activity against methicillin-resistant Staphylococcus aureus LRSA56 infected in BALB/c mouse model assessed as reduction in bacterial load in heart at 0.1 mg bid for 3.5 days administered intraperitoneally 6 hrs post infection by serial dilution method relative to linezolid. It counts as functional. The arrangement: scale not given: the % may be the effect or the level left. Put shortly: as §1

Data set [10] relates to Staphylococcus aureus. Kind of data set: In vivo anti-virulence activity against methicillin-resistant Staphylococcus aureus NF65Y infected in BALB/c mouse model assessed as reduction in bacterial load in heart at 0.1 mg bid for 3.5 days administered intraperitoneally 6 hrs post infection by serial dilution method relative to vancomycin. It counts as functional, organism-based. The gist of the method: (§2)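 Mice infected retro-orbitally with S. aureus NF65Y (3.5 × 10^8 CFU) or XN108 (2.1 × 10^8 CFU). Test compound given i.p. b.i.d. starting 6 h post-infection. […] Log10 CFU per kidney and heart counted. Two-tailed Mann−Whitney test.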

Data set [11] has as its system Staphylococcus aureus. Kind of data set: In vivo anti-virulence activity against methicillin-resistant Staphylococcus aureus NF65Y infected in BALB/c mouse model assessed as reduction in bacterial load in kidney at 0.1 mg bid for 3.5 days administered intraperitoneally 6 hrs post infection by serial dilution method relative to vancomycin. The class given is functional, organism-based. Put shortly:
as §2

The test system of data set [12] is Staphylococcus aureus. Kind of data set: In vivo anti-virulence activity against methicillin-resistant Staphylococcus aureus XN108 infected in BALB/c mouse model assessed as reduction in bacterial load in kidney at 0.1 mg bid for 3.5 days administered intraperitoneally 6 hrs post infection by serial dilution method relative to vancomycin. The class given is functional, organism-based. The gist of the method:
as §2

Data set [13] concerns Rattus norvegicus. Kind of data set: Toxicity in Sprague-Dawley rat at 60 to 1000 mg/kg, po administered as single dose assessed as poisoning symptoms measured immediately post administration. The following applies: in vivo. It counts as organism-based. The gist of the method:
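Acute toxicity study: 30 rats randomly split into three groups and given a single oral dose (60, 250 or 1000 mg/kg) on day 1. Animals were watched for poisoning symptoms and mortality immediately after dosing and over a 2-week post-treatment period. Behaviour, water/food consumption and body weight were also tracked.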

For data set [14], the system named is Rattus norvegicus. Kind of data set: Toxicity in Sprague-Dawley rat at 60 to 1000 mg/kg, po administered as single dose assessed as abnormal behavior measured during 2 weeks post administration. The following applies: in vivo, 336 h. It counts as organism-based. Put shortly:
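Rats, 30 in total, randomised into three groups. Each received a single oral dose of 60, 250 or 1000 mg/kg on day 1. Poisoning symptoms, mortality, behaviour, water and food consumption and body weight monitored immediately and over 2 weeks.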

A further data set concerns Pseudomonas aeruginosa. In words: Antibacterial activity against Pseudomonas aeruginosa after 24 hrs by broth dilution method. It counts as functional.
Data set [15] deals with Staphylococcus aureus. In words: In vivo anti-virulence activity against Staphylococcus aureus Newman in mouse lethal infection model assessed as host survival rate at 0.1 mg bid for 3.5 days administered intraperitoneally 6 hrs post infection and measured on day 4. The class given is functional. Put shortly: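 In a lethal sepsis model, mice (n=15) were challenged with 2 × 10^8 CFU S. aureus Newman. Animal survival was recorded daily through day 8.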

The subject of data set [16] is Staphylococcus aureus. Kind of data set: In vivo anti-virulence activity against methicillin-resistant Staphylococcus aureus LRSA202 infected in BALB/c mouse model assessed as reduction in bacterial load in heart at 0.1 mg bid for 3.5 days administered intraperitoneally 6 hrs post infection by serial dilution method relative to control. It counts as functional, organism-based. Put shortly: as §1

Data set [17] concerns Staphylococcus aureus. Kind of data set: In vivo anti-virulence activity against Staphylococcus aureus Mu50 infected in BALB/c mouse model assessed as reduction in bacterial load in kidney at 0.2 mg bid for 3.5 days administered orally 6 hrs post infection by serial dilution method relative to control. It counts as functional, organism-based. The gist of the method: (§3)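 Mice were infected by retro-orbital injection with Mu50 (4.6 × 10^9 CFU) or NRS271 (3.5 × 10^8 CFU). Oral compound was given b.i.d. for 3.5 d, starting 6 h after infection. Log10 CFU was counted per kidney and per heart.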

For data set [18], the system named is Staphylococcus aureus. Kind of data set: In vivo anti-virulence activity against Staphylococcus aureus NRS271 infected in BALB/c mouse model assessed as reduction in bacterial load in kidney at 0.2 mg bid for 3.5 days administered orally 6 hrs post infection by serial dilution method relative to control. It counts as functional, organism-based. The gist of the method:
as §3

The target in data set [19] is T1, 4,4'-diapophytoene desaturase (4,4'-diaponeurosporene-forming) (Staphylococcus aureus (strain Mu50 / ATCC 700699)) (UniProt Q99R76).
T1 sequence (whole entry): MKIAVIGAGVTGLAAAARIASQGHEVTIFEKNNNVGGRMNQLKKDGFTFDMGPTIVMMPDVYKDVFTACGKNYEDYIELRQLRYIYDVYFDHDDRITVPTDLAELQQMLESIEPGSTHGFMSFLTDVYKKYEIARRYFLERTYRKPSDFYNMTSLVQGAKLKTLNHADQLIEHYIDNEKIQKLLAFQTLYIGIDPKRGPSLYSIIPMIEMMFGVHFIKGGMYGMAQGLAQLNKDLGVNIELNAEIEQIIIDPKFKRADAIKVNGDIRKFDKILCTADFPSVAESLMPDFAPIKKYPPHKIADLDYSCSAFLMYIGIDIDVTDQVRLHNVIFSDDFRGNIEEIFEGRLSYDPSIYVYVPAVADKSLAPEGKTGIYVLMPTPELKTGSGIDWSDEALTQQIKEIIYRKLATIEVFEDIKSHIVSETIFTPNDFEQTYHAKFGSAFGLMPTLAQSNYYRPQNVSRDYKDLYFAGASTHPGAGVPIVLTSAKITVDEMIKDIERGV
The conditions noted are these: Staphylococcus aureus subsp. aureus Mu50; 1 uM.

Active and inactive are the calls of the source. No cut-off for these calls is given here.

Cytochrome P450 2C8, sequence (P10632 whole entry): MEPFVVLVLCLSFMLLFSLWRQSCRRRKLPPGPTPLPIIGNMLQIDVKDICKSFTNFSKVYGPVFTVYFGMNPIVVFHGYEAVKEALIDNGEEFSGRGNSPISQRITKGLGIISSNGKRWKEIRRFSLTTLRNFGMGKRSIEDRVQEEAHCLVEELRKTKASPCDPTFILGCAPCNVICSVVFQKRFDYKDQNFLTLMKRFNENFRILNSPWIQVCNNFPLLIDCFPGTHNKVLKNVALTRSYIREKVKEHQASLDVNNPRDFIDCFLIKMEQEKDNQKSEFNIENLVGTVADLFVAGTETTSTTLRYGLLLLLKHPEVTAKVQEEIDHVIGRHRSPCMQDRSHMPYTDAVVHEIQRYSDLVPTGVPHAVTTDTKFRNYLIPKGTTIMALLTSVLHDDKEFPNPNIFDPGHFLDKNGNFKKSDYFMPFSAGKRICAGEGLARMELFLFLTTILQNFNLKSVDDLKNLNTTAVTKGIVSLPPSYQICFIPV

For `CN(C/C=C/c1ccc(-c2ccccc2)cc1)Cc1coc2ccccc12.Cl`, the values for the IC50 (at Cytochrome P450 2C8; in [6]; in [7]) were over 10000 nM, 1.8 nM and 10.5 nM, respectively. For the same compound, the total exposure AUC(0-inf) in data set [1] was 1090 µg·h/mL. This compound had a clearance in data set [2] of 29.2 mL/min/kg. In addition, in [3], the half-life was 2.46 h. In addition, the bioavailability in data set [4] was 83.8%. The Activity is over 91.8% in the data set on Staphylococcus aureus [5]; over 81.4% in the data set with Staphylococcus aureus [8]; over 71.8% in the data set on Staphylococcus aureus [9]; “Non-Toxic” with Rattus norvegicus [13]; “Non-Toxic” in the data set on Rattus norvegicus [14]. For the same compound, the outcome with Staphylococcus aureus [10], in the data set with Staphylococcus aureus [11], with Staphylococcus aureus [12], in the data set on Staphylococcus aureus [16], in the data set with Staphylococcus aureus [17] and in the data set with Staphylococcus aureus [18] was Active. Also, the minimal inhibitory concentration (MIC) in the data set with Pseudomonas aeruginosa is over 500 µg/mL. The Survival with Staphylococcus aureus [15] is 80%; in data set [19], 0.4%.
